Type in all cases: ADME, organism-based, Macaca mulatta
Series [1] is described as follows: Drug level in normal rhesus monkey thalamus assessed as standard uptake value at 96.3 MBq, iv after 4.5 mins by microPET. To be noted: in vivo, 0.075 h.
Series [2] in a line: Drug level in normal rhesus monkey thalamus assessed as standard uptake value at 96.3 MBq, iv after 52.5 mins by microPET. The settings on record: in vivo, 0.875 h.
Series [3] in a line: Drug level in normal rhesus monkey pons assessed as standard uptake value at 96.3 MBq, iv after 4.5 mins by microPET. The settings on record: in vivo, 0.075 h.
Series [4] can be described thus: Drug level in normal rhesus monkey pons assessed as standard uptake value at 96.3 MBq, iv after 42.5 mins by microPET. To be noted: in vivo.
Series [5] is described as follows: Drug level in normal rhesus monkey pons assessed as standard uptake value at 96.3 MBq, iv after 65 mins by microPET. To be noted: in vivo.
A short description of series [6]: Drug level in normal rhesus monkey parietal cortex assessed as standard uptake value at 96.3 MBq, iv after 10 mins by microPET. To be noted: in vivo.
Series [7] is described as follows: Drug level in normal rhesus monkey cerebellum assessed as standard uptake value at 96.3 MBq, iv after 85 mins by microPET. The settings on record: in vivo. An outline of the steps:
(§1)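 One normal rhesus monkey, each tracer given iv via the vena saphena (81.2, 96.3 or 109.4 MBq), with 1 day between tracer injections. Dynamic brain μPET over 180 min used frames of 5 × 60 s, 5 × 120 s, 9 × 300 s and 12 × 600 s. Images were reconstructed by filtered back projection with a RAMP filter. Regional time-activity curves were expressed as SUV.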

Series [8] is described as follows: Drug level in normal rhesus monkey frontal cortex assessed as standard uptake value at 96.3 MBq, iv after 125 mins by microPET. To be noted: in vivo.
Series [9] can be described thus: Drug level in normal rhesus monkey frontal cortex assessed as standard uptake value at 96.3 MBq, iv after 145 mins by microPET. To be noted: in vivo.
The nature of series [10]: Drug level in normal rhesus monkey white matter assessed as standard uptake value at 96.3 MBq, iv after 4.5 mins by microPET. To be noted: in vivo, 0.075 h.
A short description of series [11]: Drug level in normal rhesus monkey white matter assessed as standard uptake value at 96.3 MBq, iv after 47.5 mins by microPET. The settings on record: in vivo.
Series [12] in a line: Drug level in normal rhesus monkey white matter assessed as standard uptake value at 96.3 MBq, iv after 57.5 mins by microPET. To be noted: in vivo.
Series [13] is described as follows: Drug level in normal rhesus monkey pons assessed as standard uptake value at 81.2 MBq, iv after 4.5 mins by microPET. To be noted: in vivo, 0.075 h.
Series [14] can be described thus: Drug level in normal rhesus monkey pons assessed as standard uptake value at 81.2 MBq, iv after 145 mins by microPET. To be noted: in vivo.
Series [15] can be described thus: Drug level in normal rhesus monkey parietal cortex assessed as standard uptake value at 81.2 MBq, iv after 0.5 mins by microPET. The settings on record: in vivo.
A short description of series [16]: Drug level in normal rhesus monkey parietal cortex assessed as standard uptake value at 81.2 MBq, iv after 37.5 mins by microPET. The settings on record: in vivo, 0.625 h.
A short description of series [17]: Drug level in normal rhesus monkey parietal cortex assessed as standard uptake value at 81.2 MBq, iv after 47.5 mins by microPET. The settings on record: in vivo.
Series [18] in a line: Drug level in normal rhesus monkey parietal cortex assessed as standard uptake value at 81.2 MBq, iv after 105 mins by microPET. To be noted: in vivo, 1.75 h.
The nature of series [19]: Drug level in normal rhesus monkey parietal cortex assessed as standard uptake value at 81.2 MBq, iv after 145 mins by microPET. To be noted: in vivo.
A short description of series [20]: Drug level in normal rhesus monkey parietal cortex assessed as standard uptake value at 81.2 MBq, iv after 175 mins by microPET. The settings on record: in vivo.
Series [21] is described as follows: Drug level in normal rhesus monkey white matter assessed as standard uptake value at 81.2 MBq, iv after 2.5 mins by microPET. To be noted: in vivo.
Series [22] in a line: Drug level in normal rhesus monkey thalamus assessed as standard uptake value at 81.2 MBq, iv after 42.5 mins by microPET. The settings on record: in vivo.
Series [23] is described as follows: Drug level in normal rhesus monkey cerebellum assessed as standard uptake value at 81.2 MBq, iv after 65 mins by microPET. To be noted: in vivo. An outline of the steps: as §1
A short description of series [24]: Drug level in normal rhesus monkey cerebellum assessed as standard uptake value at 81.2 MBq, iv after 175 mins by microPET. The settings on record: in vivo. An outline of the steps:
as §1

Series [25] in a line: Drug level in normal rhesus monkey frontal cortex assessed as standard uptake value at 81.2 MBq, iv after 14 mins by microPET. To be noted: in vivo.
Series [26] in a line: Drug level in normal rhesus monkey frontal cortex assessed as standard uptake value at 152.9 MBq, iv after 65 mins by microPET. The settings on record: in vivo. A digest of the protocol:
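Single normal rhesus monkey; tracer given iv via the vena saphena, 1 day apart from the other tracer injections. Dynamic μPET ran 90 min (5×60 s, 5×120 s, 9×300 s, 3×600 s). Images were reconstructed by filtered back projection with a RAMP filter. Regional time-activity curves were expressed as SUV.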

Series [27] can be described thus: Drug level in normal rhesus monkey white matter assessed as standard uptake value at 152.9 MBq, iv after 12 mins by microPET. The settings on record: in vivo, 0.2 h.
Series [28] can be described thus: Drug level in normal rhesus monkey thalamus assessed as standard uptake value at 152.9 MBq, iv after 37.5 mins by microPET. The settings on record: in vivo, 0.625 h.
The nature of series [29]: Drug level in normal rhesus monkey thalamus assessed as standard uptake value at 152.9 MBq, iv after 47.5 mins by microPET. To be noted: in vivo.
Series [30] can be described thus: Drug level in normal rhesus monkey thalamus assessed as standard uptake value at 152.9 MBq, iv after 85 mins by microPET. The settings on record: in vivo.
Series [31] in a line: Drug level in normal rhesus monkey pons assessed as standard uptake value at 152.9 MBq, iv after 85 mins by microPET. The settings on record: in vivo.
The nature of series [32]: Drug level in normal rhesus monkey parietal cortex assessed as standard uptake value at 152.9 MBq, iv after 27.5 mins by microPET. The settings on record: in vivo.
Series [33] in a line: Drug level in normal rhesus monkey parietal cortex assessed as standard uptake value at 152.9 MBq, iv after 42.5 mins by microPET. The settings on record: in vivo.
Series [34] can be described thus: Drug level in normal rhesus monkey parietal cortex assessed as standard uptake value at 152.9 MBq, iv after 47.5 mins by microPET. The settings on record: in vivo.
A short description of series [35]: Drug level in normal rhesus monkey parietal cortex assessed as standard uptake value at 152.9 MBq, iv after 57.5 mins by microPET. To be noted: in vivo.
A short description of series [36]: Drug level in normal rhesus monkey pons assessed as standard uptake value at 109.4 MBq, iv after 27.5 mins by microPET. The settings on record: in vivo.
Series [37] in a line: Drug level in normal rhesus monkey pons assessed as standard uptake value at 109.4 MBq, iv after 63 mins by microPET. To be noted: in vivo, 1.05 h.
Series [38] is described as follows: Drug level in normal rhesus monkey frontal cortex assessed as standard uptake value at 109.4 MBq, iv after 15.5 mins by microPET. The settings on record: in vivo.
Series [39] is described as follows: Drug level in normal rhesus monkey thalamus assessed as standard uptake value at 109.4 MBq, iv after 0.125 mins by microPET. To be noted: in vivo, 7 s.
Series [40] is described as follows: Drug level in normal rhesus monkey frontal cortex assessed as standard uptake value at 109.4 MBq, iv after 123 mins by microPET. To be noted: in vivo, 2.05 h.
Series [41] in a line: Drug level in normal rhesus monkey white matter assessed as standard uptake value at 109.4 MBq, iv after 32.5 mins by microPET. To be noted: in vivo.

`CN(C)c1ccc2nc(-c3ccc([18F])cc3)sc2c1`: the SUV is 1.93 in [1]; 2.26 in series [2]; 1.28 in series [3]; 1.7 in series [4]; 1.83 in [5]; 2.26 in [6]. For the same molecule, the SUV in series [7] is 1.03; in [8], 1.54; in [9] it was 1.44; in series [10], 1.22; in [11] it was 1.37; in [12] it was 1.37.
On to `CNc1ccc2nc(-c3ccc([18F])cc3)sc2c1`, for which the SUV is 5.172 in series [13]; 5.067 in series [14]; 0.924 in series [15]; 3.965 in [16]; 3.676 in [17]; 2.784 in series [18]. In addition, the SUV amounted to 2.565 in [19]; 2.528 in series [20]; 2.607 in [21]; 5.578 in series [22]; 1.88 in series [23]; 1.384 in series [24]. For the same molecule, in series [25], the SUV is recorded as 6.096.
`[11CH3]Nc1ccc(-c2nc3ccc(O)cc3s2)cc1` [PITTSBURGH COMPOUND B]: the SUV in series [26] is 0.653; in [27], 1.434; in series [28], 1.364; in series [29], 1.161; in series [30] it was 0.672; in series [31] it was 0.718. In addition, the SUV in [32] turned out to be 1.221; in series [33] it was 0.906; in [34], 0.862; in series [35] it was 0.742.
On to `Nc1ccc2nc(-c3ccc([18F])cc3)sc2c1`, for which the SUV is given as 4.78 in [36]; 4.75 in series [37]; 5.08 in [38]; 0 in series [39]; 4.13 in series [40]; 3.36 in series [41].

(Values after ChEMBL document CHEMBL1154674, “Synthesis and evaluation of three 18F-labeled aminophenylbenzothiazoles as amyloid imaging agents” (J Med Chem, 2009).)
